Each structure is given as a SMILES string. pEC50: −log10 of the molar value. Calls of active or inactive are those of the source. No cut-off for these calls is given here.

For assay [1], the species on record is Canis familiaris. Nature of the assay: Renal blood flow was measured in dogs; Highly significant activity. Particulars: Canis lupus familiaris; Kidney. Format: functional, organism-based.
The species entered for assay [2] is Canis familiaris. Kind of assay: Renal vascular resistance was calculated as the ratio of the mean arterial blood pressure / mean renal blood flow; Highly significant activity. In kind it is functional, organism-based. Particulars: Canis lupus familiaris.
In assay [3] the test system is Canis familiaris. Kind of assay: Compound was evaluated for determining renal vascular resistance(iv) in dogs. In kind it is functional, Canis lupus familiaris. An outline of the steps: (§1)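 Secondary renal screen in anesthetized dogs: cumulative dose-response by infusing drug at progressively increasing rates, 5 min per dose level. RVR ED15 is the average minimum cumulative dose lowering RVR by 15%; maximum effect is the average maximum % fall in RVR. Selectivity ratios are separations between RVR ED15 and doses giving 30% change in iliac vascular resistance, 20% in MABP, 20% in HR.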

The species entered for assay [4] is Canis familiaris. Kind of assay: Compound was evaluated for average maximum percent decrease in renal vascular resistance in dogs. In kind it is functional, Canis lupus familiaris. An outline of the steps:
as §1

The species named for assay [5] is Rattus norvegicus. Kind of assay: Adenylase cyclase activity in rat striatal membranes at the concentration of 10e-5. To be noted: Striatum, Membrane. Format: functional.
The species entered for assay [6] is Rattus norvegicus. Nature of the assay: Adenylase cyclase activity in rat striatal membranes at the concentration of 10e-6. In kind it is functional. To be noted: Striatum, Membrane.
Assay [7] relates to Rattus norvegicus. Kind of assay: Central dopaminergic activity against contralateral rotation(1000) in lesioned rats at the dose of 5.8(po) in 2 h; I=Inactive. In kind it is functional, organism-based. The method, boiled down: (§2)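 Oral dosing in rats with substantia nigra lesions, scoring contralateral rotations. RD1000 is the minimum dose producing 1000 turns in 2 h.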
For assay [8], the system named is Rattus norvegicus. Nature of the assay: Central dopaminergic activity for minimum concentration which produced 500 rotations(ip) in 2 h. Format: functional. An outline of the steps:
(§3)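 Rats with substantia nigra lesions scored for contralateral rotation after intraperitoneal dosing (routine), oral dosing for selected compounds, or intracaudal administration for intrinsic activity. RD500 and RD1000 are the minimum doses giving 500 and 1000 turns, respectively, in 2 h.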

A short description of assay [9]: Selectivity ratio of compound as ED15 relative to heart rate(HR) ED20. In kind it is functional. An outline of the steps: as §1
A short description of assay [10]: Selectivity ratio of compound as ratio of ED15 relative to mean arterial blood pressure(MABP) ED20. In kind it is functional. An outline of the steps:
as §1

Assay [11] in a line: Selectivity ratio of Compound as ratio of ED15 relative to iliac vascular resistance(IVR) ED30. In kind it is functional. The method, boiled down: as §1
The species named for assay [12] is Rattus norvegicus. Kind of assay: Central dopaminergic activity against contralateral rotation(500) in lesioned rats(ic) in 2 h. In kind it is functional. An outline of the steps: as §3
For assay [13], the system named is Rattus norvegicus. Kind of assay: Central dopaminergic activity against contralateral rotation(1000) in lesioned rats(po) in 2 h. In kind it is functional. The method, boiled down:
as §2

For assay [14], the species on record is Canis familiaris. Nature of the assay: Renal blood flow was measured in dogs; Significant activity. Particulars: Canis lupus familiaris; Kidney. Format: functional, organism-based.
The species entered for assay [15] is Rattus norvegicus. Nature of the assay: Adenylase cyclase activity in rat striatal membranes. To be noted: Striatum. In kind it is functional, organism-based, Membrane.
Assay [16] is filed under the species Rattus norvegicus. Nature of the assay: Central dopaminergic activity against contralateral rotation(500) in lesioned rats(ic). In kind it is functional. The method, boiled down: as §3
The species named for assay [17] is Canis familiaris. Kind of assay: Renal blood flow was measured in dogs; I=Inactive. In kind it is functional, organism-based. Particulars: Canis lupus familiaris; Kidney.
The species named for assay [18] is Canis familiaris. Kind of assay: Renal vascular resistance was calculated as the ratio of the mean arterial blood pressure / mean renal blood flow; I=Inactive. In kind it is functional, organism-based. Particulars: Canis lupus familiaris.
In assay [19] the test system is Rattus norvegicus. Kind of assay: Central dopaminergic activity for minimum concentration which produced 500 rotations at the dose of 2.0 mg/kg (i.p.) in 2 h. Format: functional. Particulars: route intraperitoneal. The method, boiled down: as §3
Assay [20] relates to Rattus norvegicus. Kind of assay: Central dopaminergic activity against contralateral rotation(1000) in lesioned rats at the dose of 6.0 mg/kg (p.o.) in 2 h. In kind it is functional. Particulars: route oral. The method, boiled down: as §2
The test system of assay [21] is Rattus norvegicus. Nature of the assay: Central dopaminergic activity against contralateral rotation(1000) in lesioned rats at the dose of 10 mg/kg (p.o.) in 2 h. Format: functional. To be noted: route oral. The method, boiled down: as §2
Assay [22] deals with Rattus norvegicus. Kind of assay: Central dopaminergic activity for minimum concentration which produced 500 rotations at the dose of 2 mg/kg (i.p.) in 2 h; I=Inactive. Details: dose 2 mg/kg. In kind it is functional, organism-based. An outline of the steps:
as §3

The test system of assay [23] is Rattus norvegicus. Nature of the assay: Central dopaminergic activity for minimum concentration which produced 500 rotations at the dose of 2.0 mg/kg (i.p.) in 2 h; I=Inactive. Format: functional, organism-based. Also on record: dose 2 mg/kg. The method, boiled down: as §3
Assay [24] deals with Rattus norvegicus. Nature of the assay: Central dopaminergic activity against contralateral rotation(1000) in lesioned rats at the dose of 6 mg/kg (p.o.) in 2 h; I=Inactive.
Assay [25] concerns Rattus norvegicus. Kind of assay: Central dopaminergic activity against contralateral rotation(1000) in lesioned rats(po) in 2 hr at 10 mg/kg; I=Inactive. Format: functional, organism-based. Also on record: dose 10 mg/kg. The method, boiled down:
as §2

For assay [26], the species on record is Rattus norvegicus. Kind of assay: Central dopaminergic activity against contralateral rotation(500) in lesioned rats. In kind it is functional. The method, boiled down: as §3
Assay [27] has as its system Rattus norvegicus. Nature of the assay: Central dopaminergic activity for minimum concentration which produced 500 rotations at the dose of 10 mg/kg (i.p.) in 2 h; I=Inactive. In kind it is functional, organism-based. Details: dose 10 mg/kg. An outline of the steps:
as §3

Assay [28] relates to Rattus norvegicus. Nature of the assay: Central dopaminergic activity for minimum concentration which produced 500 rotations(ip). In kind it is functional. The method, boiled down: as §3

Take `Br.Oc1cc2c(c(Cl)c1O)CCNCC2c1cccc(C(F)(F)F)c1` (stereo unspecified): in assay [1], the RBF entry is “Highly significant activity”. For the same compound, the RVR result in [2] is “Significant activity”. The “RVR ED15” value in assay [3] was found to be 0.008 mg/kg. Moreover, the “Decrease RVR” value in [4] is 44%. Besides, the DA response in assay [5] is 64%; in assay [6] it was 59%. Further, in assay [7], the RD1000 result is “inactive”. In assay [8], this compound had an RD500 of 0.71 mg/kg. Moreover, the Ratio in assay [9] is 75; in assay [10], >6072; in assay [11] it was 10.

As to `Br.Oc1cc2c(c(Cl)c1O)CCNCC2c1ccccc1` (stereo unspecified), in assay [1], the RBF entry is “Active”. For the same compound, the RVR result in assay [2] was “Active”. Also, the “RVR ED15” value in assay [3] was 0.0035 mg/kg. For the same compound, in [4], the “Decrease RVR” value is listed as 39%. For the same compound, the RD500 in assay [12] came to 0.22 ug rat-1; in assay [8], 0.03 mg/kg. This compound displayed an RD1000 in [13] of 4.04 mg/kg.

On to `CN1CCc2c(cc(O)c(O)c2Cl)C(c2ccccc2)C1.Cl` (stereo unspecified), for which the RBF entry in assay [14] was “Significant activity”. In [2], the RVR entry is “Significant activity”. This compound gave a pEC50 in [15] of 6.22. Moreover, the RD500 stood at 0.32 ug rat-1 in [16] and 0.03 mg/kg in assay [8].

As for `Br.CN1CCc2c(cc(O)c(O)c2Cl)C(c2cccc(C(F)(F)F)c2)C1` (stereo unspecified), the RBF result in assay [17] is “inactive”. For the same compound, the RVR entry in assay [18] is “inactive”. The compound further registered an RD500 in assay [19] of 594 turns/2 h. The same compound came in with an RD1000 in [20] of 296 turns/2 h.

Turning to `Br.C=CCN1CCc2c(cc(O)c(O)c2Cl)C(c2cccc(Cl)c2)C1` (stereo unspecified), the RBF entry in [1] was “Highly significant activity”. In assay [18], the RVR entry was “inactive”. The “RVR ED15” value in [3] was 0.022 mg/kg. Also, the “Decrease RVR” value in assay [4] was determined as 38%. Also, the DA response in [5] was 83%; in assay [6], 92%. In [21], this compound came in with an RD1000 of 1160 turns/2 h. This compound also showed an RD500 in assay [8] of 0.11 mg/kg. Also, the results for the Ratio in [9], in [10] and in assay [11] were >6072, >6072 and > 6070, respectively.

As to `CCCN1CCc2c(cc(O)c(O)c2Cl)C(c2ccccc2)C1` (stereo unspecified), the RBF result in assay [14] is “Significant activity”. In addition, the RVR result in [18] is “inactive”. In assay [22], the RD500 entry is “inactive”.

Take `Cc1cccc(C2CN(Cc3ccco3)CCc3c2cc(O)c(O)c3Cl)c1` (stereo unspecified): in assay [17], the RBF result is “inactive”. Further, the RVR entry in assay [18] is “inactive”. In addition, in assay [23], the RD500 result is “inactive”.

Turning to `Oc1cc2c(c(Cl)c1O)CCN(Cc1ccco1)CC2c1cccc(Cl)c1` (stereo unspecified), the RBF result in [14] was “Significant activity”. Also, in [18], the RVR result was “inactive”. The RD1000 entry in assay [24] is “inactive”.

With `C=CCN1CCc2c(cc(OC(C)=O)c(OC(C)=O)c2Cl)C(c2ccccc2)C1.Cl` (stereo unspecified), the RD1000 entry in [25] was “inactive”. The compound further registered an RD500 in assay [8] of 0.03 mg/kg.

Turning to `CS(=O)(=O)O.Oc1ccc(C2CNCCc3c2cc(O)c(O)c3Cl)cc1` (stereo unspecified) [FENOLDOPAM MESYLATE], in assay [1], the RBF result was “Highly significant activity”. Further, the RVR entry in [2] is “Significant activity”. The “RVR ED15” value in [3] was determined as 0.0003 mg/kg. Also, the “Decrease RVR” value in assay [4] was 59%. Moreover, the RD500 in [26] was 0.5 ug rat-1. In assay [27], the RD500 result is “inactive”. The Ratio in [9] is >6072; in [10] it was >6072; in [11], > 6070.

In the case of `Cl.Oc1cc2c(c(Cl)c1O)CCN(Cc1ccc(C(F)(F)F)cc1)CC2c1ccccc1` (stereo unspecified), the RBF result in [14] was “Significant activity”. Besides, in assay [18], the RVR result is “inactive”. The same compound displayed an RD500 in assay [28] of 455 turns/2 h.

The record behind these values is ChEMBL document CHEMBL1122032, “Dopaminergic activity of substituted 6-chloro-1-phenyl-2,3,4,5-tetrahydro-1H-3-benzazepines” (J Med Chem, 1982).
